In brackets after ≈: the same amount, converted by molar mass.
Assays:
[1] = Solubility of the compound at pH 7.4 after 18 hrs by UV spectroscopic analysis; assay type: physicochemical; conditions: buffer
In short: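 Kinetic solubility. A 10 mM stock is diluted 1:100 into PBS pH 7.4 and incubated 18 h at room temperature, then filtered; the filtrate is mixed 1:1 with 1-propanol. UV spectrum (250–500 nm) compared by AUC with a 1-propanol/PBS reference. Single experiment in triplicate.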

[2] = Permeability of the compound at pH 7.4 after 30 mins by PAMPA; assay type: ADME; conditions: read-out: permeability
In short: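 PAMPA at pH 7.4. A 10 mM DMSO stock is diluted into system solution buffer; its UV spectrum serves as reference. Membrane painted with GIT lipid, acceptor chamber holds acceptor solution buffer. Sandwich stirred for 30 min, aqueous boundary layer set to 40. Donor and acceptor UV spectra read at 250–500 nm. Permeability coefficient from the AUCs of reference, donor and acceptor. Single experiment in triplicate.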

[3] = Dissociation constant, pKa of the compound; assay type: physicochemical
Plasmodium falciparum [4] = experiment: Antimalarial activity against chloroquine-sensitive Plasmodium falciparum 3D7 infected in human erythrocytes assessed as reduction in parasitemia after 72 hrs by spectrophotometry; assay type: functional, organism-based; conditions: 3D7, 72 h
Plasmodium falciparum [5] = experiment: Antimalarial activity against chloroquine-resistant Plasmodium falciparum K1 infected in human erythrocytes assessed as reduction in parasitemia after 72 hrs by spectrophotometry; assay type: functional, organism-based; conditions: K1, 72 h
Plasmodium falciparum [6] = experiment: Ratio of EC50 for chloroquine-resistant Plasmodium falciparum K1 infected in human erythrocytes to EC50 for chloroquine-sensitive Plasmodium falciparum 3D7 infected in human erythrocytes; assay type: functional
HepG2 = experiment: Cytotoxicity against human HepG2 cells assessed as intracellular ATP level after 72 hrs by Celltiter-Glo luminescent assay; assay type: cell-based; conditions: HepG2, 72 h
[7] = Ratio of EC50 for human HepG2 cells to EC50 for Plasmodium falciparum 3D7 infected in human erythrocytes
[8] = Ratio of EC50 for human HepG2 cells to EC50 for Plasmodium falciparum K1 infected in human erythrocytes

In the case of `c1ccc(Cc2ccc3c(NCCCNCc4ccco4)ccnc3c2)cc1`, the solubility at 18 h [1] is reported as 4.2 µM (≈ 1.56 µg/mL), the Papp at 0.5 h [2] is reported as 23 ×10⁻⁶ cm/s and the pKa [3] is reported as 9.47. For the same molecule, the EC50 (Plasmodium falciparum [4]) was 0.04 µM, the EC50 (Plasmodium falciparum [5]) was 3.55 µM and the “Ratio EC50” value (Plasmodium falciparum [6]) was 89.9. The EC50 (HepG2) was 16 µM, the “Ratio EC50” value [7] was 405.1 and the “Ratio EC50” value [8] was 4.5.

In the case of `COc1ccc(F)cc1CNCCCNc1ccnc2cc(Oc3cccc(N(C)C)c3)ccc12`, the solubility at 18 h [1] is reported as 14.5 µM (≈ 6.88 µg/mL), the Papp at 0.5 h [2] is reported as 317 ×10⁻⁶ cm/s and the pKa [3] is reported as 9.28. The EC50 (Plasmodium falciparum [4]) was 0.007 µM, the EC50 (Plasmodium falciparum [5]) was 0.031 µM and the “Ratio EC50” value (Plasmodium falciparum [6]) was 4.7. The EC50 (HepG2) was 3.3 µM, the “Ratio EC50” value [7] was 514 and the “Ratio EC50” value [8] was 110.

For `COc1ccc(F)cc1CNCCCNc1ccnc2cc(Cc3ccccc3)ccc12`, the solubility at 18 h [1] was 4.2 µM (≈ 1.8 µg/mL), the Papp at 0.5 h [2] was 23 ×10⁻⁶ cm/s and the pKa [3] was 9.47. The EC50 (Plasmodium falciparum [4]) was 0.011 µM, the EC50 (Plasmodium falciparum [5]) was 1.42 µM and the “Ratio EC50” value (Plasmodium falciparum [6]) was 129.5. The EC50 (HepG2) was 7.99 µM, the “Ratio EC50” value [7] was 726.7 and the “Ratio EC50” value [8] was 5.6.

`COc1ccc(F)cc1CNCCCNc1ccnc2cc(CCc3ccccc3)ccc12` showed a solubility at 18 h [1] of 4.2 µM (≈ 1.86 µg/mL), a Papp at 0.5 h [2] of 23 ×10⁻⁶ cm/s and a pKa [3] of 9.47. The EC50 (Plasmodium falciparum [4]) was 0.132 µM, the EC50 (Plasmodium falciparum [5]) was 2.14 µM and the “Ratio EC50” value (Plasmodium falciparum [6]) was 16.2. The EC50 (HepG2) was 4.24 µM, the “Ratio EC50” value [7] was 32.1 and the “Ratio EC50” value [8] was 2.

In the case of `COc1cccc(CNCCCNc2ccnc3cc(-c4ccccc4)ccc23)c1O`, the solubility at 18 h [1] is reported as 32 µM (≈ 13.2 µg/mL), the Papp at 0.5 h [2] is reported as 237 ×10⁻⁶ cm/s and the pKa [3] is reported as 9.47. For the same molecule, the EC50 (Plasmodium falciparum [4]) was 0.009 µM, the EC50 (Plasmodium falciparum [5]) was 1.94 µM and the “Ratio EC50” value (Plasmodium falciparum [6]) was 212.7. The EC50 (HepG2) was 3.21 µM, the “Ratio EC50” value [7] was 353 and the “Ratio EC50” value [8] was 1.7.

Work on `CN(C)c1cccc(Oc2ccc3c(NCCCNCc4ccc5c(c4)OCO5)ccnc3c2)c1` yielded a solubility at 18 h [1] of 14.5 µM (≈ 6.82 µg/mL), a Papp at 0.5 h [2] of 317 ×10⁻⁶ cm/s and a pKa [3] of 9.28. The EC50 (Plasmodium falciparum [4]) was 1.36 µM, the EC50 (Plasmodium falciparum [5]) was 3.93 µM and the “Ratio EC50” value (Plasmodium falciparum [6]) was 2.9. The EC50 (HepG2) was 16 µM, the “Ratio EC50” value [7] was 12 and the “Ratio EC50” value [8] was 4.

In the case of `FC(F)(F)c1cc(-c2ccc3c(NCCCNCc4ccc5c(c4)OCO5)ccnc3c2)cc(C(F)(F)F)c1`, the solubility at 18 h [1] is reported as 32 µM (≈ 17.5 µg/mL), the Papp at 0.5 h [2] is reported as 237 ×10⁻⁶ cm/s and the pKa [3] is reported as 9.47. The EC50 (Plasmodium falciparum [4]) was 0.284 µM, the EC50 (Plasmodium falciparum [5]) was 0.604 µM and the “Ratio EC50” value (Plasmodium falciparum [6]) was 2.1. For the same molecule, the EC50 (HepG2) was 1.16 µM, the “Ratio EC50” value [7] was 4.1 and the “Ratio EC50” value [8] was 1.9.

Work on `COc1cccc(CNCCCNc2ccnc3cc(Cc4ccccc4)ccc23)c1O` yielded a solubility at 18 h [1] of 4.2 µM (≈ 1.8 µg/mL), a Papp at 0.5 h [2] of 23 ×10⁻⁶ cm/s and a pKa [3] of 9.47. The EC50 (Plasmodium falciparum [4]) was 0.017 µM, the EC50 (Plasmodium falciparum [5]) was 6.97 µM and the “Ratio EC50” value (Plasmodium falciparum [6]) was 400.6. The EC50 (HepG2) was 5.72 µM, the “Ratio EC50” value [7] was 328.6 and the “Ratio EC50” value [8] was 0.8.

Work on `COc1ccc(F)cc1CNCCCNc1ccnc2cc(Cc3ccc(F)cc3)ccc12` yielded a solubility at 18 h [1] of 4.2 µM (≈ 1.88 µg/mL), a Papp at 0.5 h [2] of 23 ×10⁻⁶ cm/s and a pKa [3] of 9.47. For the same molecule, the EC50 (Plasmodium falciparum [4]) was 0.075 µM, the EC50 (Plasmodium falciparum [5]) was 0.58 µM and the “Ratio EC50” value (Plasmodium falciparum [6]) was 7.8. For the same molecule, the EC50 (HepG2) was 3.53 µM, the “Ratio EC50” value [7] was 47.1 and the “Ratio EC50” value [8] was 6.1.

For `COc1cccc(CNCCCNc2ccnc3cc(Oc4ccc(Cl)cc4)ccc23)c1O`, the solubility at 18 h [1] was 14.5 µM (≈ 6.73 µg/mL), the Papp at 0.5 h [2] was 317 ×10⁻⁶ cm/s and the pKa [3] was 9.28. The EC50 (Plasmodium falciparum [4]) was 0.011 µM, the EC50 (Plasmodium falciparum [5]) was 0.785 µM and the “Ratio EC50” value (Plasmodium falciparum [6]) was 70.7. For the same molecule, the EC50 (HepG2) was 5.7 µM, the “Ratio EC50” value [7] was 514 and the “Ratio EC50” value [8] was 7.

`CC(C)(C)c1ccc(-c2ccc3c(NCCCNCc4ccco4)ccnc3c2)cc1` gave a solubility at 18 h [1] of 32 µM (≈ 13.2 µg/mL), a Papp at 0.5 h [2] of 237 ×10⁻⁶ cm/s and a pKa [3] of 9.47. The EC50 (Plasmodium falciparum [4]) was 0.704 µM, the EC50 (Plasmodium falciparum [5]) was 0.325 µM and the “Ratio EC50” value (Plasmodium falciparum [6]) was 0.5. For the same molecule, the EC50 (HepG2) was 3.15 µM, the “Ratio EC50” value [7] was 4.5 and the “Ratio EC50” value [8] was 9.7.

In the case of `COc1ccc(-c2ccc3c(NCCCNCc4cccc(OC)c4O)ccnc3c2)cc1`, the solubility at 18 h [1] is reported as 32 µM (≈ 14.2 µg/mL), the Papp at 0.5 h [2] is reported as 237 ×10⁻⁶ cm/s and the pKa [3] is reported as 9.47. The EC50 (Plasmodium falciparum [4]) was 0.013 µM, the EC50 (Plasmodium falciparum [5]) was 0.078 µM and the “Ratio EC50” value (Plasmodium falciparum [6]) was 6. The EC50 (HepG2) was 1.6 µM, the “Ratio EC50” value [7] was 122.9 and the “Ratio EC50” value [8] was 20.6.

Work on `CCC(CC)c1ccc2c(NCCCNCc3ccc4c(c3)OCO4)ccnc2c1` yielded a solubility at 18 h [1] of 4.2 µM (≈ 1.7 µg/mL), a Papp at 0.5 h [2] of 23 ×10⁻⁶ cm/s and a pKa [3] of 9.47. For the same molecule, the EC50 (Plasmodium falciparum [4]) was 0.027 µM, the EC50 (Plasmodium falciparum [5]) was 1.06 µM and the “Ratio EC50” value (Plasmodium falciparum [6]) was 39.5. The EC50 (HepG2) was 6.35 µM, the “Ratio EC50” value [7] was 235.1 and the “Ratio EC50” value [8] was 6.

Molecule `COc1cccc(CNCCCNc2ccnc3cc(CCC(C)C)ccc23)c1O` has a solubility at 18 h [1] of 4.2 µM (≈ 1.71 µg/mL), a Papp at 0.5 h [2] of 23 ×10⁻⁶ cm/s and a pKa [3] of 9.47. For the same molecule, the EC50 (Plasmodium falciparum [4]) was 0.022 µM, the EC50 (Plasmodium falciparum [5]) was 8 µM and the “Ratio EC50” value (Plasmodium falciparum [6]) was 365.3. The EC50 (HepG2) was 5.39 µM, the “Ratio EC50” value [7] was 245.9 and the “Ratio EC50” value [8] was 0.7.

From ChEMBL document CHEMBL1833887, “Synthesis and evaluation of 7-substituted 4-aminoquinoline analogues for antimalarial activity” (J Med Chem, 2011)
